Laboratory results reported in ChEMBL document CHEMBL3994637, “Broad spectrum anti-infective properties of benzisothiazolones and the parallels in their anti-bacterial and anti-fungal effects” (Bioorg Med Chem Lett, 2017).
Converted amounts (≈) assume the structure as drawn.

Assays:
Plasmodium falciparum = assay: Antimalarial activity against chloroquine-sensitive Plasmodium falciparum 3D7 after 72 hrs by SYBR Green-1 staining based fluorescence assay; type: functional; details: 3D7, 72 h
Staphylococcus aureus [1] = assay: Antibacterial activity against gentamicin-resistant Staphylococcus aureus ATCC 33592 by broth microdilution method; type: functional
Staphylococcus aureus [2] = assay: Antibacterial activity against Staphylococcus aureus ATCC 25923 by broth microdilution method; type: functional
Sporothrix schenckii = assay: Anti-fungal activity against Sporothrix schenckii after 48 hrs by broth microdilution method; type: functional
Cryptococcus neoformans = assay: Anti-fungal activity against Cryptococcus neoformans after 48 hrs by broth microdilution method; type: functional
Aspergillus fumigatus = assay: Anti-fungal activity against Aspergillus fumigatus after 48 hrs by broth microdilution method; type: functional
Staphylococcus aureus [3] = assay: Antibacterial activity against methicillin-resistant Staphylococcus aureus ATCC 700699 by broth microdilution method; type: functional; details: Mu50
Escherichia coli = assay: Antibacterial activity against Escherichia coli ATCC 9637 by broth microdilution method; type: functional; details: W
How it was run: (§1)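 Bacteria were tested by the NCCLS method in Mueller Hinton broth, with gentamicin and norfloxacin as reference drugs.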

Staphylococcus aureus [4] = assay: Antibacterial activity against Staphylococcus aureus ATCC 29213 by broth microdilution method; type: functional
[5] = system: Trichophyton mentagrophytes; assay: Anti-fungal activity against Trichophyton mentagrophytes after 48 hrs by broth microdilution method; type: functional
Klebsiella pneumoniae = assay: Antibacterial activity against Klebsiella pneumoniae ATCC 27736 by broth microdilution method; type: functional; how it was run: as §1
Candida parapsilosis = assay: Anti-fungal activity against Candida parapsilosis ATCC 22019 after 48 hrs by broth microdilution method; type: functional; details: Lodderomyces parapsilosis, ATCC 22019, 48 h
Pseudomonas aeruginosa = assay: Antibacterial activity against Pseudomonas aeruginosa ATCC BAA-427 by broth microdilution method; type: functional; how it was run: as §1
Candida albicans = assay: Anti-fungal activity against Candida albicans after 48 hrs by broth microdilution method; type: functional
[6] = Cytotoxicity against monkey Vero C1008 cells after 72 hrs by MTT assay; type: cell-based; details: chlorocebus sabaeus
[7] = Selectivity index, ratio of CC50 for monkey Vero C1008 cells to IC50 for chloroquine-sensitive Plasmodium falciparum 3D7; type: toxicity; details: read-out: Ratio CC50/IC50

Row | Compound | IC50 (Plasmodium falciparum) | MIC (Staphylococcus aureus [2]) | MIC (Sporothrix schenckii) | MIC (Cryptococcus neoformans) | MIC (Aspergillus fumigatus) | MIC (Staphylococcus aureus [3]) | MIC (Escherichia coli) | MIC (Staphylococcus aureus [4]) | MIC [5] | MIC (Klebsiella pneumoniae) | MIC (Candida parapsilosis) | MIC (Pseudomonas aeruginosa) | MIC (Candida albicans) | IC50 (Staphylococcus aureus [2]) | IC50 (Sporothrix schenckii) | IC50 (Cryptococcus neoformans) | IC50 (Escherichia coli) | IC50 (Staphylococcus aureus [4]) | IC50 (Klebsiella pneumoniae) | IC50 (Pseudomonas aeruginosa) | further results
1 | O=c1c2ccccc2sn1-c1ccccc1Cl | > 2000 nM | 25 µg/mL (≈ 95.5 µM) | 12.5 µg/mL (≈ 47.8 µM) | 12.5 µg/mL (≈ 47.8 µM) | 25 µg/mL (≈ 95.5 µM) | 12.5 µg/mL (≈ 47.8 µM) | > 50 µg/mL | 12.5 µg/mL (≈ 47.8 µM) | 12.5 µg/mL (≈ 47.8 µM) | > 50 µg/mL | 25 µg/mL (≈ 95.5 µM) | > 50 µg/mL | 25 µg/mL (≈ 95.5 µM) | – | – | – | – | – | – | – | MIC (Staphylococcus aureus [1]): 12.5 µg/mL (≈ 47.8 µM)
2 | COc1ccccc1-n1sc2ccccc2c1=O | > 2000 nM | 2 µg/mL (≈ 7.77 µM) | 4 µg/mL (≈ 15.5 µM) | 3.8 µg/mL (≈ 14.8 µM) | > 50 µg/mL | 1.07 µg/mL (≈ 4.16 µM) | > 50 µg/mL | 2.4 µg/mL (≈ 9.33 µM) | 2.6 µg/mL (≈ 10.1 µM) | > 50 µg/mL | 3.2 µg/mL (≈ 12.4 µM) | > 50 µg/mL | 7.2 µg/mL (≈ 28 µM) | 1 µg/mL (≈ 3.89 µM) | 0.6 µg/mL (≈ 2.33 µM) | 0.9 µg/mL (≈ 3.5 µM) | > 50 µg/mL | 1.6 µg/mL (≈ 6.22 µM) | > 50 µg/mL | > 50 µg/mL | CC50 at 72 h [6]: 24500 nM; IC50 (Aspergillus fumigatus): > 50 µg/mL; IC50 [5]: 0.7 µg/mL (≈ 2.72 µM); IC50 (Candida parapsilosis): 0.7 µg/mL (≈ 2.72 µM); IC50 (Candida albicans): 2.9 µg/mL (≈ 11.3 µM)
3 | Cc1ccc(-n2sc3ccccc3c2=O)cc1 | 1660 nM | 1.07 µg/mL (≈ 4.43 µM) | 1 µg/mL (≈ 4.14 µM) | 1.5 µg/mL (≈ 6.22 µM) | 13.3 µg/mL (≈ 55.1 µM) | 0.75 µg/mL (≈ 3.11 µM) | > 50 µg/mL | 1 µg/mL (≈ 4.14 µM) | 1.7 µg/mL (≈ 7.04 µM) | > 50 µg/mL | 0.6 µg/mL (≈ 2.49 µM) | > 50 µg/mL | 2.4 µg/mL (≈ 9.95 µM) | 0.6 µg/mL (≈ 2.49 µM) | 0.9 µg/mL (≈ 3.73 µM) | 1.2 µg/mL (≈ 4.97 µM) | > 50 µg/mL | 0.6 µg/mL (≈ 2.49 µM) | > 50 µg/mL | > 50 µg/mL | CC50 at 72 h [6]: 20000 nM; IC50 (Aspergillus fumigatus): 4.1 µg/mL (≈ 17 µM); selectivity ratio [7]: 12; IC50 (Candida parapsilosis): 0.4 µg/mL (≈ 1.66 µM); IC50 (Candida albicans): 1.3 µg/mL (≈ 5.39 µM)
4 | O=c1c2ccccc2sn1-c1ccccc1F | > 2000 nM | 25 µg/mL (≈ 102 µM) | 12.5 µg/mL (≈ 51 µM) | 12.5 µg/mL (≈ 51 µM) | 25 µg/mL (≈ 102 µM) | 6.25 µg/mL (≈ 25.5 µM) | > 50 µg/mL | 12.5 µg/mL (≈ 51 µM) | 12.5 µg/mL (≈ 51 µM) | > 50 µg/mL | 12.5 µg/mL (≈ 51 µM) | > 50 µg/mL | 12.5 µg/mL (≈ 51 µM) | – | – | – | – | – | – | – | MIC (Staphylococcus aureus [1]): 12.5 µg/mL (≈ 51 µM)
5 | O=c1c2ccccc2sn1-c1ccccc1I | > 2000 nM | 12.5 µg/mL (≈ 35.4 µM) | 25 µg/mL (≈ 70.8 µM) | 25 µg/mL (≈ 70.8 µM) | 50 µg/mL (≈ 142 µM) | 25 µg/mL (≈ 70.8 µM) | > 50 µg/mL | 12.5 µg/mL (≈ 35.4 µM) | 25 µg/mL (≈ 70.8 µM) | > 50 µg/mL | 25 µg/mL (≈ 70.8 µM) | > 50 µg/mL | 25 µg/mL (≈ 70.8 µM) | – | – | – | – | – | – | – | MIC (Staphylococcus aureus [1]): 12.5 µg/mL (≈ 35.4 µM)
6 | O=c1c2ccccc2sn1Cc1ccc2c(c1)OCO2 | > 2000 nM | 2.6 µg/mL (≈ 9.11 µM) | 0.5 µg/mL (≈ 1.75 µM) | 0.8 µg/mL (≈ 2.8 µM) | 1.7 µg/mL (≈ 5.96 µM) | 1 µg/mL (≈ 3.5 µM) | > 50 µg/mL | 2.5 µg/mL (≈ 8.76 µM) | 1.5 µg/mL (≈ 5.26 µM) | > 50 µg/mL | > 50 µg/mL | > 50 µg/mL | 0.7 µg/mL (≈ 2.45 µM) | 2.2 µg/mL (≈ 7.71 µM) | 0.3 µg/mL (≈ 1.05 µM) | 0.8 µg/mL (≈ 2.8 µM) | > 50 µg/mL | 1.9 µg/mL (≈ 6.66 µM) | > 50 µg/mL | > 50 µg/mL | IC50 (Aspergillus fumigatus): 1.5 µg/mL (≈ 5.26 µM); IC50 (Staphylococcus aureus [3]): 0.6 µg/mL (≈ 2.1 µM); IC50 (Candida albicans): 0.56 µg/mL (≈ 1.96 µM)
7 | O=c1c2ccccc2sn1CCn1sc2ccccc2c1=O | > 2000 nM | 16.7 µg/mL (≈ 50.8 µM) | 3.5 µg/mL (≈ 10.7 µM) | 2.2 µg/mL (≈ 6.7 µM) | 12.5 µg/mL (≈ 38.1 µM) | 0.9 µg/mL (≈ 2.74 µM) | > 50 µg/mL | 0.4 µg/mL (≈ 1.22 µM) | 2.9 µg/mL (≈ 8.83 µM) | > 50 µg/mL | > 50 µg/mL | > 50 µg/mL | 1.54 µg/mL (≈ 4.69 µM) | 4.1 µg/mL (≈ 12.5 µM) | 2.3 µg/mL (≈ 7 µM) | 1.4 µg/mL (≈ 4.26 µM) | > 50 µg/mL | 0.3 µg/mL (≈ 0.913 µM) | > 50 µg/mL | > 50 µg/mL | IC50 (Staphylococcus aureus [3]): 0.4 µg/mL (≈ 1.22 µM); IC50 (Candida parapsilosis): > 50 µg/mL; IC50 (Candida albicans): 1.51 µg/mL (≈ 4.6 µM)
8 | COC(=O)[C@H](C)NC(=O)[C@H](C)n1sc2ccccc2c1=O | > 2000 nM | 7.5 µg/mL (≈ 24.3 µM) | > 50 µg/mL | > 50 µg/mL | > 50 µg/mL | 7.5 µg/mL (≈ 24.3 µM) | > 50 µg/mL | 5.6 µg/mL (≈ 18.2 µM) | > 50 µg/mL | > 50 µg/mL | > 50 µg/mL | > 50 µg/mL | > 50 µg/mL | 3.6 µg/mL (≈ 11.7 µM) | > 50 µg/mL | > 50 µg/mL | > 50 µg/mL | 3.5 µg/mL (≈ 11.4 µM) | > 50 µg/mL | > 50 µg/mL | IC50 (Aspergillus fumigatus): > 50 µg/mL; IC50 (Staphylococcus aureus [3]): 3.6 µg/mL (≈ 11.7 µM); IC50 [5]: > 50 µg/mL; IC50 (Candida parapsilosis): > 50 µg/mL; IC50 (Candida albicans): > 50 µg/mL
9 | O=c1c2ccccc2sn1-c1ccccc1-n1sc2ccccc2c1=O | > 2000 nM | 18 µg/mL (≈ 47.8 µM) | > 50 µg/mL | 14.4 µg/mL (≈ 38.3 µM) | > 50 µg/mL | 10.2 µg/mL (≈ 27.1 µM) | > 50 µg/mL | 6.5 µg/mL (≈ 17.3 µM) | 13.6 µg/mL (≈ 36.1 µM) | > 50 µg/mL | 17.1 µg/mL (≈ 45.4 µM) | > 50 µg/mL | 25 µg/mL (≈ 66.4 µM) | 10 µg/mL (≈ 26.6 µM) | > 50 µg/mL | 13.7 µg/mL (≈ 36.4 µM) | > 50 µg/mL | 6.3 µg/mL (≈ 16.7 µM) | > 50 µg/mL | > 50 µg/mL | IC50 (Aspergillus fumigatus): > 50 µg/mL; IC50 (Staphylococcus aureus [3]): 4.7 µg/mL (≈ 12.5 µM); IC50 [5]: 12.5 µg/mL (≈ 33.2 µM); IC50 (Candida parapsilosis): 15.2 µg/mL (≈ 40.4 µM); IC50 (Candida albicans): 14.2 µg/mL (≈ 37.7 µM)
